How the values were obtained:
[1] = target: Transient receptor potential cation channel subfamily A member 1 (Rattus norvegicus) (UniProt Q6RI86); test: (§1) Antagonist activity at rat TRPA1 expressed in CHO-TREX cells assessed as inhibition of cinnamaldehyde-induced calcium flux incubated 10 mins prior to cinnamaldehyde addition by FLIPR assay relative to control; format: cell-based; parameters: concentration or dose not given beside the values
Method in brief: (§2)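 TRPA1-expressing CHO-TREX cells, channel expression induced with tetracycline (0.5 µg/mL human, 1 µg/mL mouse or rat). Cells loaded with Fluo4-AM for 90 min at room temperature, washed, then test agent added in HBSS/20 mM HEPES/2.5 mM probenecid/0.1% BSA. Agonist added 10 min later at EC80: human cinnamaldehyde 30 µM, AITC 2.5 µM, dibenzoxazepine-carboxamide 5 nM; rat and mouse cinnamaldehyde 40 µM. FLIPR calcium flux; mean of triplicates fitted to sigmoidal dose-response curves.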

[2] = target: Transient receptor potential cation channel subfamily A member 1 (Rattus norvegicus, UniProt Q6RI86); test: as §1; format: cell-based; method in brief: as §2
Sequence of Transient receptor potential cation channel subfamily A member 1 (Rattus norvegicus, UniProt Q6RI86) (Q6RI86 whole entry): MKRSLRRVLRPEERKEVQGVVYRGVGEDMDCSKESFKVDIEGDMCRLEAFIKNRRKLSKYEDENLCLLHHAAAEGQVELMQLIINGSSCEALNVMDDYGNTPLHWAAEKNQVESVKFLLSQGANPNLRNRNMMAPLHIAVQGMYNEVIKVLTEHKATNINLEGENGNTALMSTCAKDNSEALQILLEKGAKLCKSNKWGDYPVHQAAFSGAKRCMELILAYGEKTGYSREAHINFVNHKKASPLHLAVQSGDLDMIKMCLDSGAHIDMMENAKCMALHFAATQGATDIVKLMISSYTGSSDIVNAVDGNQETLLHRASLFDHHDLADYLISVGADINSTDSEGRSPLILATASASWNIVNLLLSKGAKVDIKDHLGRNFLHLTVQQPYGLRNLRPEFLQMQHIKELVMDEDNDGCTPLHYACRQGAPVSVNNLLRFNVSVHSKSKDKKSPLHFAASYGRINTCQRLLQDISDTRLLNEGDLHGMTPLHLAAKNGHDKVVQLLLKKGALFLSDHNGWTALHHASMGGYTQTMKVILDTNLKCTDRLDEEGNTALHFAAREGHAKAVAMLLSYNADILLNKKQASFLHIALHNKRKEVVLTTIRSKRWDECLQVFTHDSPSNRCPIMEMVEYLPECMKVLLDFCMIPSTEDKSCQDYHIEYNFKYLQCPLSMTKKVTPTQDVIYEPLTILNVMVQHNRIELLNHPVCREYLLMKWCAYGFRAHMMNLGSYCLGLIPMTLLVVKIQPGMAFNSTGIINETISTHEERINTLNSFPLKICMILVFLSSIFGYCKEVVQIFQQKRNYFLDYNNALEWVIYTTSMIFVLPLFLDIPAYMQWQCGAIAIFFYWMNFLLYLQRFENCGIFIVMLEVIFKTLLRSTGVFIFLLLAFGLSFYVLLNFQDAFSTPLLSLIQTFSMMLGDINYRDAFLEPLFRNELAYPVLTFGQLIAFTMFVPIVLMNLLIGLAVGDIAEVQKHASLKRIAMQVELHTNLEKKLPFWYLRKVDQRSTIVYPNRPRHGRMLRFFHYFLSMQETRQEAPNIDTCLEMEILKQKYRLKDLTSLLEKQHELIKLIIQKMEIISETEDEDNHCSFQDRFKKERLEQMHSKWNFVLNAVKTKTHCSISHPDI

CHO-K1 [3] = test: Selectivity ratio of IC50 for human TRPV3 expressed in CHOK1 cells to IC50 for human TRPA1 expressed in CHO-TREX cells; format: cell-based
Method in brief: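 Calcium influx was measured by FLIPR in Fluo4-AM-loaded cells: hTRPV3 CHO-K1 challenged with 40 µM 2-APB, and hTRPA1 CHO-TREX (0.5 µg/mL tetracycline) challenged with 30 µM cinnamaldehyde, 2.5 µM AITC or 5 nM dibenzoxazepine carboxamide, all at EC80. Compounds were added 10 min ahead of agonist in HEPES-buffered HBSS with probenecid. Sigmoidal curves were fitted to triplicate means.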

[4] = Clearance in Wistar rat at 3 mg/kg, iv; format: ADME, organism-based; parameters: dose 3 mg/kg, route intravenous; conditions: in vivo
Method in brief: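 Wistar rats given 3 mg/kg i.v. as a solution in 75% PEG300/25% D5W.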

[5] = target: T1, Transient receptor potential cation channel subfamily A member 1 (Homo sapiens, UniProt O75762); test: Antagonist activity at human TRPA1 expressed in CHO-TREX cells assessed as inhibition of dibenzo[b,f ][1,4]oxazepine-4-carboxamide-induced calcium flux incubated 10 mins prior to dibenzo[b,f ][1,4]oxazepine-4-carboxamide addition by FLIPR assay relative to control; format: cell-based; method in brief: as §2
T1 sequence (O75762 whole entry): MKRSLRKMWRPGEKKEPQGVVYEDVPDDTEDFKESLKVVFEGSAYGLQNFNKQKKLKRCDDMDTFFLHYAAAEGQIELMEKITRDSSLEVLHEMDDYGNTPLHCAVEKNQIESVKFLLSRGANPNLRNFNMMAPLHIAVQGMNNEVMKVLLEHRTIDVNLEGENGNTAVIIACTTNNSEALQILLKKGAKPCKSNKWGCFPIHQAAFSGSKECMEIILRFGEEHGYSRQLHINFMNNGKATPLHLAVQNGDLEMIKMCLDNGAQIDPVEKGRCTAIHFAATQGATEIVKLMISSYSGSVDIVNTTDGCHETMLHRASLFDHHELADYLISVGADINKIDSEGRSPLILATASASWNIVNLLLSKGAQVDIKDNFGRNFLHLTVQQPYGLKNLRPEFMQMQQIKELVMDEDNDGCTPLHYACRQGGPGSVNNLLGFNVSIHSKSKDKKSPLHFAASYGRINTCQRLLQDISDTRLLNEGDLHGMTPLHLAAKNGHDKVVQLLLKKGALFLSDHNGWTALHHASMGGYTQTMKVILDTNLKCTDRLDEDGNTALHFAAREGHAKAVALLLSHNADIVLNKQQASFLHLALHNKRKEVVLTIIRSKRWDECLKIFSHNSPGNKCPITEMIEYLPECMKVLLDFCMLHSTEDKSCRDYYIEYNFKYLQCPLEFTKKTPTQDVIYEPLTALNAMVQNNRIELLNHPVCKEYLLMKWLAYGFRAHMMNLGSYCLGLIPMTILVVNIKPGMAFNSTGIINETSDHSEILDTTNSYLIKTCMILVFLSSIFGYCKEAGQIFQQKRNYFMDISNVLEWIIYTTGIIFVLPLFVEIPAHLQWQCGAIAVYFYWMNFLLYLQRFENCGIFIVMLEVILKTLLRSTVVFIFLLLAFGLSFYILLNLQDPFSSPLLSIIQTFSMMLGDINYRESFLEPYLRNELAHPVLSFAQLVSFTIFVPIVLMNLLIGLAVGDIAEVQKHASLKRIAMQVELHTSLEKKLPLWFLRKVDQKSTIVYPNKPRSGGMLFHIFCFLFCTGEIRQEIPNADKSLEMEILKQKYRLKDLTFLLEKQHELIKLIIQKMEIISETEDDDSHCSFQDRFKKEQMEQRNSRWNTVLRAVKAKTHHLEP

[6] = Tmax in Wistar rat at 10 mg/kg, po; format: ADME, organism-based; parameters: dose 10 mg/kg, route oral; conditions: in vivo
Method in brief: (§3)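 Male Wistar rats dosed orally at 10 mg/kg as a suspension in 0.5% methylcellulose/0.5% Tween80.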

[7] = Cmax in Wistar rat at 10 mg/kg, po; format: ADME, organism-based; parameters: dose 10 mg/kg, route oral; conditions: in vivo; method in brief: as §3
[8] = target: Transient receptor potential cation channel subfamily M member 8 (Homo sapiens, UniProt Q7Z2W7); test: Antagonist activity at human TRPM8 expressed in CHOK1 cells assessed as inhibition of menthol-induced calcium flux incubated 10 mins prior to menthol addition by FLIPR assay relative to control; format: cell-based, CHO-K1; conditions: for inhibition: CHO-K1
CHO-K1 [9] = test: Selectivity ratio of IC50 for human TRPV1 expressed in CHOK1 cells to IC50 for human TRPA1 expressed in CHO-TREX cells; format: cell-based
Method in brief: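 Stable hTRPV1 CHO-K1 and tetracycline-induced (0.5 µg/mL) hTRPA1 CHO-TREX cells were loaded with Fluo4-AM for 90 min at room temperature and read on FLIPR. Antagonist preincubation was 10 min before EC80 agonist: capsaicin 40 nM (TRPV1); cinnamaldehyde 30 µM, AITC 2.5 µM or dibenzoxazepine carboxamide 5 nM (TRPA1). Buffer contained probenecid and BSA. IC50s were fitted from triplicate means of max−min calcium signal.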

[10] = target: T1, Transient receptor potential cation channel subfamily A member 1; test: Antagonist activity at human TRPA1 expressed in CHO-TREX cells assessed as inhibition of cinnamaldehyde-induced calcium flux incubated 10 mins prior to cinnamaldehyde addition by FLIPR assay relative to control; format: cell-based; method in brief: as §2
[11] = target: T2, Transient receptor potential cation channel subfamily V member 3 (Homo sapiens, UniProt Q8NET8); test: (§4) Antagonist activity at human TRPV3 expressed in CHOK1 cells assessed as inhibition of 2-APB-induced calcium flux incubated 10 mins prior to 2-APB addition by FLIPR assay relative to control; format: cell-based, CHO-K1
T2 sequence (Q8NET8 whole entry): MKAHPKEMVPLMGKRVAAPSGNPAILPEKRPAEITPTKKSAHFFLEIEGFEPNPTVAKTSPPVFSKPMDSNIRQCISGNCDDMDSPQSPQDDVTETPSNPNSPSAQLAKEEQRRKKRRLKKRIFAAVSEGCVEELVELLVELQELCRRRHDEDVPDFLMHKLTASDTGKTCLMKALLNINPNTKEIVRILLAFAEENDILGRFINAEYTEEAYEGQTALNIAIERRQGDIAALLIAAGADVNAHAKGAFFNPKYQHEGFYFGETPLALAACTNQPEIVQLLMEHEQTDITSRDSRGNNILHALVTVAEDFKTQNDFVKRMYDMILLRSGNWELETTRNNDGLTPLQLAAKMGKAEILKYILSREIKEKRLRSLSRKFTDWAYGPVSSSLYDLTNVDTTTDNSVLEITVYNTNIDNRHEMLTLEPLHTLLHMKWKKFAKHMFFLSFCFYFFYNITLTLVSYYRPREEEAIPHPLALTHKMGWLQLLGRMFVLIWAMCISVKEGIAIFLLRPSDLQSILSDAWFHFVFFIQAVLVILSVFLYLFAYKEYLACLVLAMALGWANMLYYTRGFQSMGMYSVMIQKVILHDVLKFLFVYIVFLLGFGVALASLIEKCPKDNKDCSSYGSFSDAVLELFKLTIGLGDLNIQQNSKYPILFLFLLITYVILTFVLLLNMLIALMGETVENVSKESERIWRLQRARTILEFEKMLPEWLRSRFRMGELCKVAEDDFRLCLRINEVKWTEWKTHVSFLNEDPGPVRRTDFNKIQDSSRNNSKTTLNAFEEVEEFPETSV

[12] = target: T3, Transient receptor potential cation channel subfamily V member 3 (Homo sapiens) (UniProt Q8NET8); test: as §4; format: cell-based; parameters: concentration or dose not given beside the values; conditions: CHO-K1
T3 sequence (whole entry): T2 sequence (Q8NET8 whole entry)

[13] = Volume of distribution at steady state in Wistar rat at 3 mg/kg, iv; format: ADME, organism-based; parameters: dose 3 mg/kg, route intravenous; conditions: in vivo, read-out: Vdss
[14] = Oral bioavailability in Wistar rat at 10 mg/kg; format: ADME, organism-based; conditions: in vivo; method in brief: as §3
CHO-K1 [15] = test: Selectivity ratio of IC50 for human TRPM8 expressed in CHOK1 cells to IC50 for human TRPA1 expressed in CHO-TREX cells; format: cell-based
Method in brief: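 FLIPR calcium-flux antagonist assays with Fluo4-AM loading (90 min, room temperature) in HBSS/20 mM HEPES/2.5 mM probenecid/0.1% BSA. Compound added 10 min before agonist at EC80: 40 µM menthol for CHO-K1 hTRPM8; for tetracycline-induced (0.5 µg/mL) CHO-TREX hTRPA1, 30 µM cinnamaldehyde, 2.5 µM AITC or 5 nM dibenzoxazepine carboxamide. Response is maximum minus minimum. IC50s come from sigmoidal fits of triplicate means.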

[16] = target: Transient receptor potential cation channel subfamily V member 1 (Homo sapiens, UniProt Q8NER1); test: Antagonist activity at human TRPV1 expressed in CHOK1 cells assessed as inhibition of capsaicin-induced calcium flux incubated 10 mins prior to capsaicin addition by FLIPR assay relative to control; format: cell-based, CHO-K1; conditions: for inhibition: CHO-K1
Sequence of Transient receptor potential cation channel subfamily V member 1 (Q8NER1 whole entry): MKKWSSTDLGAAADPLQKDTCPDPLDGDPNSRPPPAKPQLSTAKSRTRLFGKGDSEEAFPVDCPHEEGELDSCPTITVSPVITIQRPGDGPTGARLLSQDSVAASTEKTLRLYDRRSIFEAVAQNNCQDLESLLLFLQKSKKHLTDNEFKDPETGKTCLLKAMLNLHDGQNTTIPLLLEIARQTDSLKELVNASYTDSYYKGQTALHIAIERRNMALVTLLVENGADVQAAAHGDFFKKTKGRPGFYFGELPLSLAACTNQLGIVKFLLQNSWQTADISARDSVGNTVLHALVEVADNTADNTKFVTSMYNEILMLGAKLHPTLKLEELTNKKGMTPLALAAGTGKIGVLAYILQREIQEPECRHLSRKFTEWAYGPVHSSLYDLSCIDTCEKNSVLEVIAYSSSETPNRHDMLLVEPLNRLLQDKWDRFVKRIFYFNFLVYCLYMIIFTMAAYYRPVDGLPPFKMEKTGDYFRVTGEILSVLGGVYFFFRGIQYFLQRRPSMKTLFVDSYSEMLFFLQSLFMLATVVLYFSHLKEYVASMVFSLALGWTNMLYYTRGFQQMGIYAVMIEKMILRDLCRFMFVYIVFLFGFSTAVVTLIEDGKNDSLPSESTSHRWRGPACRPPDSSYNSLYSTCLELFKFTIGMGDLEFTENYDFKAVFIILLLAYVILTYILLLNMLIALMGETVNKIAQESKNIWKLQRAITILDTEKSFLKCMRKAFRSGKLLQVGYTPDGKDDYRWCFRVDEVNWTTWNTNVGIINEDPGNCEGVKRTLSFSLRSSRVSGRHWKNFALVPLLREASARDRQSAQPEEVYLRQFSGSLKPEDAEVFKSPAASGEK

[17] = target: Transient receptor potential cation channel subfamily A member 1 (Mus musculus, UniProt Q8BLA8); test: (§5) Antagonist activity at mouse TRPA1 expressed in CHO-TREX cells assessed as inhibition of cinnamaldehyde-induced calcium flux incubated 10 mins prior to cinnamaldehyde addition by FLIPR assay relative to control; format: cell-based; method in brief: as §2
Sequence of Transient receptor potential cation channel subfamily A member 1 (Mus musculus, UniProt Q8BLA8) (Q8BLA8 whole entry): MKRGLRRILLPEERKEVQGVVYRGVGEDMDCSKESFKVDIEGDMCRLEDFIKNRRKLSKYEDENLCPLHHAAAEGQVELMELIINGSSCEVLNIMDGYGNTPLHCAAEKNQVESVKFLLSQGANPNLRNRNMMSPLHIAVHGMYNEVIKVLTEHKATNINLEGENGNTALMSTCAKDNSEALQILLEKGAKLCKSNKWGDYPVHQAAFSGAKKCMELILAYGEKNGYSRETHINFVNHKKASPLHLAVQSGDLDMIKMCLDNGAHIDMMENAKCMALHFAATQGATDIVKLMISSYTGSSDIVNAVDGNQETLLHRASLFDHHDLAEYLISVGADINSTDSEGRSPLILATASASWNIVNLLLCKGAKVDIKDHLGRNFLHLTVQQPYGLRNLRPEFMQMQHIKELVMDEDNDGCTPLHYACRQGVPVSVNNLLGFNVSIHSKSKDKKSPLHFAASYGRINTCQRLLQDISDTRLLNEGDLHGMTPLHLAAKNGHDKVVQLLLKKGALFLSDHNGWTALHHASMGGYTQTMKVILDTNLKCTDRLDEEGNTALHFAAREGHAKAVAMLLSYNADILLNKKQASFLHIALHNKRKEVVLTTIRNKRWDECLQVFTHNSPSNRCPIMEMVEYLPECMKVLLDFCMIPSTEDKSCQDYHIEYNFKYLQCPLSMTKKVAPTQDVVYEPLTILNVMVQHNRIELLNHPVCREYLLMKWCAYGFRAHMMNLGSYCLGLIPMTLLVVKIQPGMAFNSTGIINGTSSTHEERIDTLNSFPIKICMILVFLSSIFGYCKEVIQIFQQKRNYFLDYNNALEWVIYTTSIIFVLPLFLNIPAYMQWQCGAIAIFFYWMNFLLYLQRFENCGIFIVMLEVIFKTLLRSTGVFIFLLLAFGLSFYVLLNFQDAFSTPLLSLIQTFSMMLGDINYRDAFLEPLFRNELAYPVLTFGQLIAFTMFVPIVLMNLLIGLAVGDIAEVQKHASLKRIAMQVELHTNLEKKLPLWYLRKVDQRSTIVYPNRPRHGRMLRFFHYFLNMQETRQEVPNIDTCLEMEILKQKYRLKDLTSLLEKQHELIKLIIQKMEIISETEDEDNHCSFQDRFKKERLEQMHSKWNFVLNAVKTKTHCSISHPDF

[18] = target: Transient receptor potential cation channel subfamily A member 1 (Mus musculus) (UniProt Q8BLA8); test: as §5; format: cell-based; parameters: concentration or dose not given beside the values; method in brief: as §2
Sequence of Transient receptor potential cation channel subfamily A member 1 (Mus musculus) (Q8BLA8 whole entry): as above

[19] = AUC in Wistar rat at 10 mg/kg, po; format: ADME, organism-based; parameters: dose 10 mg/kg, route oral; conditions: plasma; method in brief: as §3
[20] = Half life in Wistar rat at 3 mg/kg, iv; format: ADME, organism-based; parameters: dose 3 mg/kg, route intravenous; conditions: in vivo
[21] = target: T1, Transient receptor potential cation channel subfamily A member 1; test: Antagonist activity at human TRPA1 expressed in CHO-TREX cells assessed as inhibition of allyl isothiocyanate-induced calcium flux incubated 10 mins prior to allyl isothiocyanate addition by FLIPR assay relative to control; format: cell-based; method in brief: as §2

Sequence of Transient receptor potential cation channel subfamily A member 1 (Rattus norvegicus) (Q6RI86 whole entry): as the sequence (Q6RI86 whole entry) above

FC(F)(F)c1ccccc1-c1ccc2[nH]ncc2c1
inhibition [1]: 98% | IC50 [2]: 400 nM | Ratio IC50 (CHO-K1 [3]): > 100 | clearance [4]: 14.7 mL/min/kg | IC50 [5]: 550 nM | inhibition [5]: 100% | Tmax [6]: 0.5 h | Cmax [7]: 4.77 µM | IC50 [8]: 9000 nM | inhibition [8]: 95% | Ratio IC50 (CHO-K1 [9]): > 100 | IC50 [10]: 164 nM | inhibition [10]: 98% | IC50 [11]: > 30000 nM | inhibition [12]: 10% | Vd [13]: 2.06 L/kg | bioavailability [14]: 37% | Ratio IC50 (CHO-K1 [15]): > 100 | IC50 [16]: > 30000 nM | inhibition [16]: 34% | IC50 [17]: 252 nM | inhibition [18]: 100% | AUC [19]: 15.7 µM·h | half-life [20]: 3.5 h | IC50 [21]: 84 nM | inhibition [21]: 97%

FC(F)Oc1cc2[nH]ncc2cc1-c1ccccc1C(F)(F)F
IC50 [10]: 50 nM | inhibition [10]: 98%

Fc1ccc(C(F)(F)F)c(-c2ccc3[nH]ncc3c2)c1
IC50 [10]: 306 nM | inhibition [10]: 98%

N#Cc1ccccc1-c1ccc2[nH]ncc2c1
IC50 [10]: 1290 nM | inhibition [10]: 91%

Fc1cc2[nH]ncc2cc1-c1ccccc1C(F)(F)F
IC50 [10]: 48 nM | inhibition [10]: 98%

CC(C)(C)c1ccccc1-c1ccc2[nH]ncc2c1
IC50 [10]: 3400 nM | inhibition [10]: 96%

CNC(=O)c1cc2[nH]ncc2cc1-c1ccccc1C(F)(F)F
IC50 [10]: > 30000 nM

Fc1ccccc1-c1ccc2[nH]ncc2c1
IC50 [10]: 3950 nM | inhibition [10]: 68%

Fc1c(-c2ccccc2C(F)(F)F)ccc2[nH]ncc12
IC50 [10]: 296 nM | inhibition [10]: 97%

Clc1ccccc1-c1ccc2[nH]ncc2c1
IC50 [10]: 1230 nM | inhibition [10]: 91%

Cc1n[nH]c2ccc(-c3ccccc3C(F)(F)F)cc12
IC50 [10]: 3090 nM | inhibition [10]: 83%

Fc1cccc(C(F)(F)F)c1-c1ccc2[nH]ncc2c1
IC50 [10]: 1230 nM | inhibition [10]: 95%

N#Cc1cc2[nH]ncc2cc1-c1ccccc1C(F)(F)F
IC50 [10]: 129 nM | inhibition [10]: 100%

COCc1cc2[nH]ncc2cc1-c1ccccc1C(F)(F)F
IC50 [10]: 142 nM | inhibition [10]: 97%

FC(F)(F)c1ccccc1-c1cc2cn[nH]c2cc1Cl
inhibition [1]: 98% | IC50 [2]: 169 nM | Ratio IC50 (CHO-K1 [3]): > 100 | clearance [4]: 13.6 mL/min/kg | Tmax [6]: 0.5 h | Cmax [7]: 6.05 µM | IC50 [8]: 17100 nM | inhibition [8]: 71% | Ratio IC50 (CHO-K1 [9]): > 100 | IC50 [10]: 24 nM | inhibition [10]: 98% | IC50 [11]: > 30000 nM | inhibition [12]: 0% | Vd [13]: 1.65 L/kg | bioavailability [14]: 63% | Ratio IC50 (CHO-K1 [15]): > 100 | IC50 [16]: 16700 nM | inhibition [16]: 70% | IC50 [17]: 94 nM | inhibition [18]: 100% | AUC [19]: 26.2 µM·h | half-life [20]: 3.4 h

Cc1ccccc1-c1ccc2[nH]ncc2c1
IC50 [10]: 7810 nM | inhibition [10]: 78%

FC(F)c1cc2[nH]ncc2cc1-c1ccccc1C(F)(F)F
IC50 [10]: 103 nM | inhibition [10]: 100%

— ChEMBL document CHEMBL3297713, “Discovery, optimization, and biological evaluation of 5-(2-(trifluoromethyl)phenyl)indazoles as a novel class of transient receptor potential A1 (TRPA1) antagonists” (J Med Chem, 2014)
